From ChEMBL document CHEMBL3877287, “Analogue based drug design, synthesis, molecular docking and anticancer evaluation of novel chromene sulfonamide hybrids as aromatase inhibitors and apoptosis enhancers” (Eur J Med Chem, 2016) come the findings set out here.

A short description of data set [1]: Cytotoxicity against human T47D cells after 48 hrs by sulforhodamine B assay. The data set is classed as functional, cell-based. A digest of the protocol: (§1)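 Cells grown in RPMI 1640 with 10% heat-inactivated FBS and 1% penicillin-streptomycin-amphotericin B at 37 °C, 5% CO2, passages 5–20. Plated at 10⁴ cells/well with 24 h recovery. Exposed to 5, 12, 25 and 50 μmol/L from DMSO stock (final DMSO <0.1%), triplicate wells, 48 h. TCA-fixed, SRB-stained, read by ELISA reader. IC50 fitted with Hill-type equation.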
For orientation: In SRB staining, fixed cells bind dye roughly in proportion to their protein.

Data set [2] concerns the target T1, Aromatase (Homo sapiens, UniProt P11511).
T1 sequence (P11511 whole entry): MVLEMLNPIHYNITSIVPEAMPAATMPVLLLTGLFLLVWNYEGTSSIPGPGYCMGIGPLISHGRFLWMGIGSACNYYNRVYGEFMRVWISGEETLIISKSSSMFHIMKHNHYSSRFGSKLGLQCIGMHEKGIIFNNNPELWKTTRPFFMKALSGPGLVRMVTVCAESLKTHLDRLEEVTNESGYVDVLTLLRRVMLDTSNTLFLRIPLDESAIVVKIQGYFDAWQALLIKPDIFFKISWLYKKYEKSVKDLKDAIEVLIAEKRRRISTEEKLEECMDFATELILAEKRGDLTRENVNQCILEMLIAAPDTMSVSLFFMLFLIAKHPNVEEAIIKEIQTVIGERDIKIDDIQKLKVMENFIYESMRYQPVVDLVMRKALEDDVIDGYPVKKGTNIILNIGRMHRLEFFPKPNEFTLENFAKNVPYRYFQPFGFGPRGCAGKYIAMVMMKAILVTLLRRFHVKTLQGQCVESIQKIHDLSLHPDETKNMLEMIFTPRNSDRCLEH
Nature of the data set: Inhibition of aromatase activity in human T47D cells at 100 uL after 24 hrs. The data set is classed as cell-based. Details: concentration or dose not given beside the values. In short, it runs like this: (§2)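 T47D cells in RPMI 1640 with 10% FBS and 1% penicillin-streptomycin, seeded at 1.2–1.8 × 10,000 cells/well in 100 µL medium plus 100 µL compound. Cells treated 24 h, including serial dilutions for IC50. Aromatase (CYP19A1) then measured with a human ELISA kit.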

Data set [3] addresses T1, Aromatase. In words: Inhibition of aromatase activity in human T47D cells after 24 hrs. The data set is classed as cell-based. In short, it runs like this:
as §2

Data set [4] can be described thus: Cell cycle arrest in human T47D cells assessed as G2/M phase accumulation at 9.2 uM by propidium iodide staining based cytometry (reference value: 15.81%). It counts as functional. In short, it runs like this:
(§3)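 T47D cells exposed to test compound at 9.2 μM. Cells stained with propidium iodide per kit procedure and run on a DNA cytometer. PBMCs of known DNA content served as reference for DNA index. Percent of cells in G1, S and G2/M phases compared with untreated control.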

A short description of data set [5]: Induction of apoptosis in human T47D cells assessed as upregulation of active caspase 3 level by immunoassay relative to letrozole. The data set is classed as functional, cell-based.
The nature of data set [6]: Induction of apoptosis in human T47D cells assessed as upregulation of caspase 8 at IC50 after 48 hrs by ELISA method relative to control. The data set is classed as functional, cell-based. A digest of the protocol:
(§4)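 Cells grown in RPMI 1640 with 10% FBS at 37 °C, plated at 1.2–1.8 × 10,000 cells/well and exposed to compound for 48 h. Lysed in cell extraction buffer, diluted in standard diluent. Caspase-8 and caspase-9 measured separately by human ELISA, absorbance 450 nm. Fold versus control.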
(In general: An ELISA detects its analyte on a solid surface through an enzyme-linked reagent.)

The subject of data set [7] is T47D. In words: Induction of apoptosis in human T47D cells assessed as decrease in Bcl2 level at IC50 relative to control. It counts as functional.
Data set [8] in a line: Induction of apoptosis in human T47D cells assessed as upregulation of active caspase 3 level at IC50 by immunoassay relative to control. The data set is classed as functional, cell-based. In short, it runs like this:
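Cells washed with PBS and lysed in extraction buffer with protease inhibitors (1 mL per 10⁷ cells). Lysate diluted just before assay. Active caspase-3 measured by human sandwich immunoassay with absorbance at 450 nm read within 30 min. Expressed as fold versus control cells.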

Data set [9] can be described thus: Cell cycle arrest in human T47D cells assessed as G1 phase accumulation at 9.2 uM by propidium iodide staining based cytometry (reference value: 64.92%). It counts as functional. A digest of the protocol:
as §3

The subject of data set [10] is T47D. Nature of the data set: Induction of apoptosis in human T47D cells assessed as Bcl-xl level at IC50 (reference value: 754565 IU/ml). The data set is classed as functional.
The subject of data set [11] is T47D. In words: Induction of apoptosis in human T47D cells at 9.2 uM by propidium iodide staining based cytometry (reference value: 2.13%). The data set is classed as functional.
Data set [12] relates to T47D. Nature of the data set: Induction of apoptosis in human T47D cells assessed as Bax level at IC50 (reference value: 24.6 IU/ml). It counts as functional.
The nature of data set [13]: Cell cycle arrest in human T47D cells assessed as S phase accumulation at 9.2 uM by propidium iodide staining based cytometry (reference value: 17.14%). It counts as functional. A digest of the protocol:
as §3

Data set [14] deals with T47D. Nature of the data set: Induction of apoptosis in human T47D cells assessed as decrease in Bcl-xl level at IC50 relative to control. The data set is classed as functional.
Data set [15] is described as follows: Cytotoxicity against human 184A1 cells after 48 hrs by sulforhodamine B assay. It counts as toxicity, cell-based. A digest of the protocol: as §1
Data set [16] is described as follows: Induction of apoptosis in human T47D cells assessed as upregulation of caspase 9 at IC50 after 48 hrs by ELISA method relative to control. The data set is classed as functional, cell-based. A digest of the protocol:
as §4

Data set [17] has as its system T47D. In words: Induction of apoptosis in human T47D cells assessed as Bcl2 level at IC50 (reference value: 568019 IU/ml). The data set is classed as functional.
For data set [18], the system named is T47D. Nature of the data set: Induction of apoptosis in human T47D cells assessed as increase in Bax/Bcl2 ratio at IC50 relative to control. The data set is classed as functional.

`NS(=O)(=O)c1ccc(N/C=C\C(=O)c2cc3ccccc3oc2=O)cc1`: in [1], it took 109 µM to reach half-maximal inhibition (IC50).
For `Cc1cc(C)nc(NS(=O)(=O)c2ccc(N/C=C\C(=O)c3cc4ccccc4oc3=O)cc2)n1`, half-maximal inhibition in data set [1] (IC50) was put at 62.2 µM. Besides, on Aromatase [2], the “inhibition (INH)” value was determined as 30%.
Regarding `O=C(/C=C\Nc1ccc(S(=O)(=O)Nc2ccccn2)cc1)c1cc2ccccc2oc1=O`, the 50% inhibitory concentration (IC50) – broadly, the concentration that gives 50% inhibition – in data set [1] was determined as 37.6 µM; at Aromatase [3], 12.5 µM. In addition, the “inhibition (INH)” value at Aromatase [2] was determined as 65%.
As for `Cc1cc(NS(=O)(=O)c2ccc(N/C=C\C(=O)c3cc4ccccc4oc3=O)cc2)nc(C)n1`, the IC50 in data set [1] turned out to be 100 µM.
Regarding `COc1cccc2c1C(=O)c1c(O)c3c(c(O)c1C2=O)C[C@@](O)(C(=O)CO)C[C@@H]3O[C@H]1C[C@H](N)[C@H](O)[C@H](C)O1` [DOXORUBICIN], the 50% inhibitory concentration (IC50) in data set [1] came to 9.8 µM.
For `O=C(/C=C\Nc1ccc(S(=O)(=O)Nc2ccnn2-c2ccccc2)cc1)c1cc2ccccc2oc1=O`, the Activity turned out to be 44.5% in data set [4]; 9.2% in [9]; 384 IU/ml in the data set with T47D [10]; 31.7% in the data set with T47D [11]; 402127 IU/ml in the data set on T47D [12]; 14.6% in [13]. For the same molecule, the Activity with T47D [17] was 1540 IU/ml. Moreover, the fold change (FC) in [5] is 3; in data set [6], 40; in the data set on T47D [7], 369; in [8], 45; with T47D [14], 1965; in [16], 10. The “fold change (FC)” value with T47D [18] worked out at 33000. For the same molecule, the IC50 in [1] stood at 9.2 µM; against Aromatase [3], 5.09 µM. Besides, the “inhibition (INH)” value against Aromatase [2] stood at 70%. The molecule also came in with a 50% inhibitory concentration (IC50) at 48 h in data set [15] of 184 µM.
As for `COc1cnc(NS(=O)(=O)c2ccc(N/C=C\C(=O)c3cc4ccccc4oc3=O)cc2)nc1`, the fold change (FC) in [5] is 1.3; in data set [6], 21.8; with T47D [7], 819.65; in [8], 20.6; with T47D [14] it was 111.35; in data set [16], 9.91. Further, the “fold change (FC)” value in the data set on T47D [18] amounted to 5936. Moreover, the Activity in the data set with T47D [10] is listed as 6776 IU/ml; with T47D [12], 176887 IU/ml; in the data set on T47D [17], 693 IU/ml. In addition, the IC50 was found to be 8.8 µM in data set [1] and 6.07 µM against Aromatase [3]. For the same molecule, the “inhibition (INH)” value against Aromatase [2] was found to be 81%. In [15], this molecule came in with a concentration for half-maximal inhibition (IC50) at 48 h of 172 µM.
`Cc1noc(NS(=O)(=O)c2ccc(N/C=C\C(=O)c3cc4ccccc4oc3=O)cc2)c1C` gave a concentration for half-maximal inhibition (IC50) in [1] of 68.4 µM. Besides, on Aromatase [2], the “inhibition (INH)” value stood at 20%.
As to `O=C(/C=C\Nc1ccc(S(=O)(=O)Nc2ncccn2)cc1)c1cc2ccccc2oc1=O`, in data set [1], inhibition was half-maximal at 75.2 µM (IC50). Moreover, the “inhibition (INH)” value against Aromatase [2] is given as 41%.
In data set [1], `O=C(C=CNc1ccc(S(=O)(=O)c2ccc(NC=CC(=O)c3cc4ccccc4oc3=O)cc2)cc1)c1cc2ccccc2oc1=O` came in with an IC50 of 70.3 µM.
For the molecule `COc1cc(NS(=O)(=O)c2ccc(N/C=C\C(=O)c3cc4ccccc4oc3=O)cc2)nc(OC)n1`, the 50% inhibitory concentration (IC50) in [1] was found to be 37.8 µM. The “inhibition (INH)” value against Aromatase [2] was determined as 44%.
As for `Cc1ccnc(NS(=O)(=O)c2ccc(N/C=C\C(=O)c3cc4ccccc4oc3=O)cc2)n1`, the 50% inhibitory concentration (IC50) in data set [1] was determined as 24.5 µM; against Aromatase [3] it was 9.52 µM. Besides, the “inhibition (INH)” value against Aromatase [2] is 67%.
For `Cc1cc(NS(=O)(=O)c2ccc(N/C=C\C(=O)c3cc4ccccc4oc3=O)cc2)on1`, the half-inhibitory concentration (IC50) in [1] turned out to be 75.6 µM. The “inhibition (INH)” value against Aromatase [2] is recorded as 28%.
For `N=C(N)NS(=O)(=O)c1ccc(N/C=C\C(=O)c2cc3ccccc3oc2=O)cc1` the same measures were 87.6 µM and 30%.
Molecule `Nc1ccc(S(=O)(=O)c2ccc(N/C=C\C(=O)c3cc4ccccc4oc3=O)cc2)cc1` registered a concentration for half-maximal inhibition (IC50) in [1] of 91.9 µM.
`COc1ncnc(NS(=O)(=O)c2ccc(N/C=C\C(=O)c3cc4ccccc4oc3=O)cc2)c1OC`: the IC50 in data set [1] was 9.8 µM; at Aromatase [3], 4.66 µM. For the same molecule, the “inhibition (INH)” value against Aromatase [2] was found to be 69%.
On to `CN(C)/C=C/C(=O)c1cc2ccccc2oc1=O`, for which, in data set [1], it took 146 µM to reach half-maximal inhibition (IC50).
Same read-out and setting: under `O=C(/C=C\Nc1ccc(S(=O)(=O)Nc2cnc3ccccc3n2)cc1)c1cc2ccccc2oc1=O` stands 86.9 µM.
The same measure, in the same setting: under `O=C(/C=C\Nc1ccc(S(=O)(=O)Nc2ccc3cn[nH]c3c2)cc1)c1cc2ccccc2oc1=O` stands 96.5 µM.
Still for that read-out and setting: under `Cc1nnc(NS(=O)(=O)c2ccc(N/C=C\C(=O)c3cc4ccccc4oc3=O)cc2)s1` stands 94 µM.
